Test results taken from ChEMBL document CHEMBL1122186, “Synthesis and spasmolytic activities of 2-(1,2-benzisoxazol-3-yl)-3-[[omega-(dialkylamino)alkoxy]phenyl]acrylonitriles” (1982).

Assays:
Assay type in all cases: functional
Mus musculus [1] = species on record: Mus musculus
Cavia porcellus [2] = species on record: Cavia porcellus; test: (§1) Inhibitory effect on the response of isolated ileum to acetylcholine (anti-ACh activity) in guinea pig was determined
Procedure, shortened: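 Ileum contraction to acetylcholine (1.1 × 10^-4 mM), with compound added 2 min before the agonist. Three concentrations per compound, percent inhibition averaged over four experiments. ID50 is derived graphically.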

Mus musculus [3] = test: Percent inhibition of the charcoal meal transfer in mice(100 mg/kg) was determined
Procedure, shortened: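 Male ddN mice (20–25 g) are fasted 18 h and dosed orally. Charcoal meal (5% charcoal in 10% tragacanth) is given orally 20 min later, and mice are killed after 30 min. Charcoal travel is expressed as % of small-intestine length (pylorus to caecum). The group mean (n=7) is compared with the vehicle group (n=7) as percent change.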

Cavia porcellus [4] = species on record: Cavia porcellus; test: as §1; remark: listed apart in the source
Procedure, shortened: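 Isolated ileum contracted with acetylcholine (1.1 × 10^-4 mM). Test compound added 2 min before the agonist. Each compound was tested at three concentrations, with percent inhibition of the contraction as the mean of four experiments. ID50, the concentration giving 50% inhibition, was read off by the usual graphic method.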

SMILES	Inhibition (Mus musculus [1])	also measured
Br.N#C/C(=C\c1ccccc1OCCN1CCCCCC1)c1noc2ccccc12	27%	
Cl.N#C/C(=C\c1ccccc1OCCCCN1CCOCC1)c1noc2ccccc12	22%	
Cl.N#C/C(=C\c1ccccc1OCCCN1CCOCC1)c1noc2ccccc12	46%	
Cl.N#C/C(=C\c1cccc(OCCN2CCOCC2)c1)c1noc2ccccc12	32%	
Cl.N#C/C(=C\c1ccccc1OCCN1CCCC1)c1noc2ccccc12	22%	
CCN(CC)CCOc1ccccc1/C=C(\C#N)c1noc2ccccc12.Cl	20%	
Cl.N#C/C(=C\c1ccccc1OCCN1CCOCC1)c1noc2ccc(O)cc12	4%	
Cl.N#C/C(=C\c1ccc(OCCCN2CCCCC2)cc1)c1noc2ccccc12.O	19%	
COc1ccc2onc(/C(C#N)=C/c3ccccc3OCCN3CCOCC3)c2c1.Cl	48%	ID50 (Cavia porcellus [2]): 32 µM
COc1ccc2onc(/C(C#N)=C/c3ccccc3OCCN3CCCC3)c2c1.Cl.O	33%	
COc1ccc2onc(/C(C#N)=C/c3ccccc3OCCN3CCCCC3)c2c1.Cl.O		Inhibition (Mus musculus [3]): 51%; ID50 (Cavia porcellus [2]): 25 µM
Cl.N#C/C(=C\c1ccccc1OCCN1CCCCC1)c1noc2ccc(O)cc12	39%	
CCN(CC)CCOc1ccccc1/C=C(\C#N)c1noc2ccc(O)cc12.Cl	14%	
Cl.N#C/C(=C\c1ccccc1OCCCN1CCCCCC1)c1noc2ccccc12	21%	
CN(C)CCCOc1ccccc1/C=C(\C#N)c1noc2ccccc12.Cl	9%	
CN(C)CCOc1ccccc1/C=C(\C#N)c1noc2ccccc12.Cl.O	37%	ID50 (Cavia porcellus [2]): 16 µM
Cl.N#C/C(=C\c1ccccc1OCCN1CCCCC1)c1noc2ccccc12.O	45%	ID50 (Cavia porcellus [2]): 8.7 µM
Cl.N#C/C(=C\c1ccccc1OCCN1CCOCC1)c1noc2ccccc12.O	55%	ID50 (Cavia porcellus [2]): 22 µM
Cl.N#C/C(=C\c1ccccc1OCCN1CCOCC1)c1noc2ccc(Cl)cc12.O	11%	
Cl.N#C/C(=C\c1ccccc1OCCN1CCCCC1)c1noc2ccc(Cl)cc12.O	37%	
Cl.N#C/C(=C\c1ccccc1OCCN1CCCC1)c1noc2ccc(Cl)cc12	19%	
CN(C)CCOc1ccccc1/C=C(\C#N)c1noc2ccc(Cl)cc12.Cl	11%	
C[N+]1(CCOc2ccccc2/C=C(\C#N)c2noc3ccccc23)CCOCC1.[I-]	12%	
CN1[C@@H]2CC[C@H]1C[C@@H](OC(=O)C(CO)c1ccccc1)C2.O=S(=O)(O)O (stereo not given in full) [ATROPINE SULFATE]	27%	ID50 (Cavia porcellus [2]): 0.0072 µM
CCCC[N+]1(C)[C@@H]2C[C@@H](OC(=O)[C@H](CO)c3ccccc3)C[C@H]1[C@@H]1O[C@@H]12.[Br-] (stereo not given in full) [BUTYLSCOPOLAMINE BROMIDE]	19%	ID50 (Cavia porcellus [2]): 0.075 µM
CN1CC[C@]23c4c5ccc(O)c4O[C@H]2[C@@H](O)C=C[C@H]3[C@H]1C5.Cl [MORPHINE HYDROCHLORIDE]	64%	ID50 (Cavia porcellus [4]): 5.3 µM
COc1ccc(Cc2nccc3cc(OC)c(OC)cc23)cc1OC.Cl [PAPAVERINE HYDROCHLORIDE]	1%	
